In brackets after ≈: the same amount, converted by molar mass. Activity calls are given as the source filed them. The calls are words filed in the database; no cut-off is given here.
System: Pseudomonas aeruginosa
Assay: Antibacterial activity against Pseudomonas aeruginosa ATCC 27853 measured after 18 hrs by CLSI broth dilution method
Format: functional
Settings: ATCC 27853, 18 h
Outline: (§1)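 Broth MIC in Mueller-Hinton II broth following CLSI, compounds dissolved in DMSO. Strains subcultured twice on tryptic soy agar before testing. Growth read after 35 °C, 18 h.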

MIC | Compound
> 400 µg/mL | C[Si]1(C)OB(O)c2cc(B(O)O)cc(F)c21

System: Pichia kudriavzevii
Assay: Antifungal activity against Candida krusei ATCC 6258 assessed as diameter of zone inhibition incubated for 24 hrs by CLSI disc diffusion method
Format: functional
Settings: not given
Outline: (§2)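 Yeast disc diffusion on Mueller-Hinton agar supplemented with 2% glucose and 0.5 mg/L methylene blue. Compounds in DMSO. Yeasts subcultured on Sabouraud dextrose agar before testing. Zones read after 35 °C, 24 h.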

Compound | diameter of the inhibition zone (DIZ)
C[Si]1(C)OB(O)c2cc(B(O)O)cc(F)c21 | inactive

System: Enterococcus faecalis
Assay: Antibacterial activity against Enterococcus faecalis ATCC 29212 assessed as diameter of zone inhibition measured after 18 hrs by CLSI disc diffusion method
Format: functional
Settings: not given
Outline: (§3)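 Disc diffusion on Mueller-Hinton II agar. Compounds dissolved in DMSO. Strains stored at -80 °C and subcultured twice on tryptic soy agar before testing. Inhibition zones read after 35 °C, 18 h.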

Compound | diameter of the inhibition zone (DIZ)
C[Si]1(C)OB(O)c2cc(B(O)O)cc(F)c21 | 12 mm

System: Proteus mirabilis
Assay: Antibacterial activity against Proteus mirabilis ATCC 12453 assessed as diameter of zone inhibition measured after 18 hrs by CLSI disc diffusion method
Format: functional
Settings: not given
Outline: as §3

Compound | diameter of the inhibition zone (DIZ)
C[Si]1(C)OB(O)c2cc(B(O)O)cc(F)c21 | inactive

System: Escherichia coli
Assay: Antibacterial activity against Escherichia coli ATCC 25922 assessed as diameter of zone inhibition measured after 18 hrs by CLSI disc diffusion method
Format: functional
Settings: not given
Outline: as §3

Compound | diameter of the inhibition zone (DIZ)
C[Si]1(C)OB(O)c2cc(B(O)O)cc(F)c21 | inactive

System: Staphylococcus epidermidis
Assay: Antibacterial activity against Staphylococcus epidermidis ATCC 12228 assessed as diameter of zone inhibition measured after 18 hrs by CLSI disc diffusion method
Format: functional
Settings: not given
Outline: as §3

Compound | diameter of the inhibition zone (DIZ)
C[Si]1(C)OB(O)c2cc(B(O)O)cc(F)c21 | 29 mm

System: Enterobacter cloacae
Assay: Antibacterial activity against Enterobacter cloacae DSM 6234 measured after 18 hrs by CLSI broth dilution method
Format: functional
Settings: DSM 6234, 18 h
Outline: as §1

MIC | Compound
> 400 µg/mL | C[Si]1(C)OB(O)c2cc(B(O)O)cc(F)c21

System: Bordetella bronchiseptica
Assay: Antibacterial activity against Bordetella bronchiseptica ATCC 4617 assessed as diameter of zone inhibition measured after 18 hrs by CLSI disc diffusion method
Format: functional
Settings: not given
Outline: as §3

Compound | diameter of the inhibition zone (DIZ)
C[Si]1(C)OB(O)c2cc(B(O)O)cc(F)c21 | inactive

System: Stenotrophomonas maltophilia
Assay: Antibacterial activity against Stenotrophomonas maltophilia ATCC 13637 assessed as fold reduction of MIC in presence of efflux pump inhibitor PAbetaN incubated for 18 hrs by broth microdilution method
Format: functional
Settings: not given
Outline: (§4)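 MICs determined with and without PAβN at 50 mg/L in Mueller-Hinton broth containing 1 mM MgSO₄. 2-fold serial dilutions per CLSI. Fold change taken from the paired MICs after 35 °C, 18 h.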

Compound | fold change (FC)
C[Si]1(C)OB(O)c2cc(B(O)O)cc(F)c21 | 16

System: Klebsiella pneumoniae
Assay: Antibacterial activity against Klebsiella pneumoniae ATCC 13883 measured after 18 hrs by CLSI broth dilution method
Format: functional
Settings: ATCC 13883, 18 h
Outline: as §1

MIC | Compound
> 400 µg/mL | C[Si]1(C)OB(O)c2cc(B(O)O)cc(F)c21

System: not listed separately
Assay: Dissociation constant, pKa1 of compound in 0.1 M NaOH by potentiometric analysis
Format: physicochemical
Settings: not given

pKa | Compound
6.6 | C[Si]1(C)OB(O)c2cc(B(O)O)cc(F)c21

System: Escherichia coli
Assay: Antibacterial activity against Escherichia coli ATCC 25922 assessed as fold reduction of MIC in presence of efflux pump inhibitor PAbetaN incubated for 18 hrs by CLSI broth microdilution method
Format: functional
Settings: not given
Outline: as §4

Compound | fold change (FC)
C[Si]1(C)OB(O)c2cc(B(O)O)cc(F)c21 | 8

System: Enterococcus faecalis
Assay: Antibacterial activity against Enterococcus faecalis ATCC 29212 measured after 18 hrs by CLSI broth dilution method
Format: functional
Settings: ATCC 29212, 18 h
Outline: as §1

MIC | Compound
400 µg/mL (≈ 1670 µM) | C[Si]1(C)OB(O)c2cc(B(O)O)cc(F)c21

System: Klebsiella pneumoniae
Assay: Antibacterial activity against Klebsiella pneumoniae ATCC 13883 assessed as fold reduction of MIC in presence of efflux pump inhibitor PAbetaN incubated for 18 hrs by broth microdilution method
Format: functional
Settings: not given
Outline: as §4

Compound | fold change (FC)
C[Si]1(C)OB(O)c2cc(B(O)O)cc(F)c21 | 8

System: Meyerozyma guilliermondii
Assay: Antifungal activity against Candida guilliermondii IBA 155 assessed as decrease in fungal cell growth at 0.78 to 12.5 mg/L incubated for 24 hrs by CLSI broth dilution method
Format: functional
Settings: IBA 155, 24 h
Outline: (§5)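 Yeast broth dilution in RPMI 1640 with 2% glucose, compounds in DMSO. Yeasts pre-grown on Sabouraud dextrose agar. Growth read after 35 °C, 24 h.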

MIC | Compound
400 µg/mL (≈ 1670 µM) | C[Si]1(C)OB(O)c2cc(B(O)O)cc(F)c21

System: Burkholderia cepacia
Assay: Antibacterial activity against Burkholderia cepacia ATCC 25416 measured after 18 hrs by CLSI broth dilution method
Format: functional
Settings: ATCC 25416, 18 h
Outline: as §1

MIC | Compound
> 400 µg/mL | C[Si]1(C)OB(O)c2cc(B(O)O)cc(F)c21

System: Acinetobacter baumannii
Assay: Antibacterial activity against Acinetobacter baumannii ATCC 19606 measured after 18 hrs by CLSI broth dilution method
Format: functional
Settings: ATCC 19606, 18 h
Outline: as §1

MIC | Compound
> 400 µg/mL | C[Si]1(C)OB(O)c2cc(B(O)O)cc(F)c21

System: Stenotrophomonas maltophilia
Assay: Antibacterial activity against Stenotrophomonas maltophilia ATCC 13637 measured after 18 hrs by CLSI broth dilution method
Format: functional
Settings: ATCC 13637, 18 h
Outline: as §1

MIC | Compound
> 400 µg/mL | C[Si]1(C)OB(O)c2cc(B(O)O)cc(F)c21

System: Proteus mirabilis
Assay: Antibacterial activity against Proteus mirabilis ATCC 12453 measured after 18 hrs by CLSI broth dilution method
Format: functional
Settings: ATCC 12453, 18 h
Outline: as §1

MIC | Compound
> 400 µg/mL | C[Si]1(C)OB(O)c2cc(B(O)O)cc(F)c21

System: Candida parapsilosis
Assay: Antifungal activity against Candida parapsilosis ATCC 22019 assessed as decrease in fungal cell growth at 0.78 to 12.5 mg/L incubated for 24 hrs by CLSI broth dilution method
Format: functional
Settings: Lodderomyces parapsilosis, ATCC 22019, 24 h
Outline: as §5

MIC | Compound
100 µg/mL (≈ 417 µM) | C[Si]1(C)OB(O)c2cc(B(O)O)cc(F)c21

System: Candida parapsilosis
Assay: Antifungal activity against Candida parapsilosis ATCC 22019 assessed as diameter of zone inhibition incubated for 24 hrs by CLSI disc diffusion method
Format: functional
Settings: not given
Outline: as §2

Compound | diameter of the inhibition zone (DIZ)
C[Si]1(C)OB(O)c2cc(B(O)O)cc(F)c21 | inactive

System: Enterococcus faecium
Assay: Antibacterial activity against Enterococcus faecium ATCC 6057 measured after 18 hrs by CLSI broth dilution method
Format: functional
Settings: ATCC 6057, 18 h
Outline: as §1

MIC | Compound
200 µg/mL (≈ 834 µM) | C[Si]1(C)OB(O)c2cc(B(O)O)cc(F)c21

System: Klebsiella pneumoniae
Settings: ATCC 13883

Compound | DIZ
C[Si]1(C)OB(O)c2cc(B(O)O)cc(F)c21 | inactive

System: Candida tropicalis
Assay: Antifungal activity against Candida tropicalis IBA 171 assessed as diameter of zone inhibition incubated for 24 hrs by CLSI disc diffusion method
Format: functional
Settings: not given
Outline: as §2

Compound | diameter of the inhibition zone (DIZ)
C[Si]1(C)OB(O)c2cc(B(O)O)cc(F)c21 | inactive

System: Staphylococcus aureus
Assay: Antibacterial activity against Staphylococcus aureus ATCC 6538P assessed as diameter of zone inhibition measured after 18 hrs by CLSI disc diffusion method
Format: functional
Settings: not given
Outline: as §3

Compound | diameter of the inhibition zone (DIZ)
C[Si]1(C)OB(O)c2cc(B(O)O)cc(F)c21 | 18 mm

System: Meyerozyma guilliermondii
Assay: Antifungal activity against Candida guilliermondii IBA 155 assessed as diameter of zone inhibition incubated for 24 hrs by CLSI disc diffusion method
Format: functional
Settings: not given
Outline: as §2

Compound | diameter of the inhibition zone (DIZ)
C[Si]1(C)OB(O)c2cc(B(O)O)cc(F)c21 | inactive

System: Serratia marcescens
Assay: Antibacterial activity against Serratia marcescens ATCC 13880 measured after 18 hrs by CLSI broth dilution method
Format: functional
Settings: ATCC 13880, 18 h
Outline: as §1

MIC | Compound
> 400 µg/mL | C[Si]1(C)OB(O)c2cc(B(O)O)cc(F)c21

System: Bacillus subtilis
Assay: Antibacterial activity against Bacillus subtilis ATCC 6633 assessed as diameter of zone inhibition measured after 18 hrs by CLSI disc diffusion method
Format: functional
Settings: not given
Outline: as §3

Compound | diameter of the inhibition zone (DIZ)
C[Si]1(C)OB(O)c2cc(B(O)O)cc(F)c21 | 22 mm

System: Staphylococcus aureus
Assay: Antibacterial activity against Staphylococcus aureus ATCC 6538P measured after 18 hrs by CLSI broth dilution method
Format: functional
Settings: not given
Outline: as §1

MIC | Compound
50 µg/mL (≈ 208 µM) | C[Si]1(C)OB(O)c2cc(B(O)O)cc(F)c21

System: Candida albicans
Assay: Antifungal activity against Candida albicans ATCC 90028 assessed as diameter of zone inhibition incubated for 24 hrs by CLSI disc diffusion method
Format: functional
Settings: not given
Outline: as §2

Compound | diameter of the inhibition zone (DIZ)
C[Si]1(C)OB(O)c2cc(B(O)O)cc(F)c21 | inactive

System: Acinetobacter baumannii
Assay: Antibacterial activity against Acinetobacter baumannii ATCC 19606 assessed as diameter of zone inhibition measured after 18 hrs by CLSI disc diffusion method
Format: functional
Settings: not given
Outline: as §3

Compound | diameter of the inhibition zone (DIZ)
C[Si]1(C)OB(O)c2cc(B(O)O)cc(F)c21 | inactive

System: Enterococcus faecium
Assay: Antibacterial activity against Enterococcus faecium ATCC 6057 assessed as diameter of zone inhibition measured after 18 hrs by CLSI disc diffusion method
Format: functional
Settings: not given
Outline: as §3

Compound | diameter of the inhibition zone (DIZ)
C[Si]1(C)OB(O)c2cc(B(O)O)cc(F)c21 | 11 mm

System: Serratia marcescens
Settings: ATCC 13880

Compound | DIZ
C[Si]1(C)OB(O)c2cc(B(O)O)cc(F)c21 | inactive

System: Proteus mirabilis
Assay: Antibacterial activity against Proteus mirabilis ATCC 12453 assessed as fold reduction of MIC in presence of efflux pump inhibitor PAbetaN incubated for 18 hrs by broth microdilution method
Format: functional
Settings: not given
Outline: as §4

Compound | fold change (FC)
C[Si]1(C)OB(O)c2cc(B(O)O)cc(F)c21 | 4

System: Burkholderia cepacia
Assay: Antibacterial activity against Burkholderia cepacia ATCC 25416 assessed as diameter of zone inhibition measured after 18 hrs by CLSI disc diffusion method
Format: functional
Settings: not given
Outline: as §3

Compound | diameter of the inhibition zone (DIZ)
C[Si]1(C)OB(O)c2cc(B(O)O)cc(F)c21 | inactive

System: Bordetella bronchiseptica
Assay: Antibacterial activity against Bordetella bronchiseptica ATCC 4617 measured after 18 hrs by CLSI broth dilution method
Format: functional
Settings: ATCC 4617, 18 h
Outline: as §1

MIC | Compound
> 400 µg/mL | C[Si]1(C)OB(O)c2cc(B(O)O)cc(F)c21
